Here are results for 48 sequences from the EternaBench riboswitch data.

The data set concerns MS2 coat protein. The experiment in a line: apparent Kd, MS2 coat protein; higher = weaker binding; RNA-MaP array; FMN 200 µM where present. Summed up:
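Green signal from SNAP-549-labelled MS2 coat protein was normalised to red-channel RNA signal and to the median Fmax of control clusters. The protein was titrated from 0.7 or 1.5 nM, doubling to 3 µM, without and then with constant ligand, over designs transcribed by stalled E. coli RNA polymerase on Illumina sequencing-chip clusters, in 100 mM Tris-HCl pH 7.5, 80 mM KCl, 4 mM MgCl2, BSA, DTT, yeast tRNA and Tween-20. The apparent Kd is the median of filtered per-cluster binding-curve fits.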

The mark [1] stands for this setting: designed as: ON switch for flavin mononucleotide, no ligand.
The mark [2] stands for this setting: ligand present: flavin mononucleotide, designed as: ON switch for flavin mononucleotide.
Where [3] appears, read: designed as: OFF switch for flavin mononucleotide, no ligand.
Where [4] appears, read: ligand present: flavin mononucleotide, designed as: OFF switch for flavin mononucleotide.

Turning to “GGUAAGAUGCAGAAGGUGUUAGCUAGAGCUACGACAUGAGGAUCACCCAUGUACUAGAAACAGUACAAGGAUAUGCAUCUUACG”, the “apparent Kd” value reads like this: under setting [1], 19.1 nM; under setting [2], 6.5 nM.
For “GUGCUCGUGUAAGGAUAUGCAGCCGUUUCGGCUGCAGAAGGUACUAUAAUACAUGAGGAUCACCCAUGUCUCUAUAGUUUGGUG” the same measures were 27.4 nM and 33.1 nM.
For “CAAUUGGCACAGAAGGGUGACAUGAGGAUCACCCAUGUAGCGUGGCUCUCAGGAGGAGCCACGCCACAGGAUAUGUGCGGGCAC” the same measures were 33.2 nM and 63.2 nM.
On to “AAUUAACAUGAGGAUCACCCAUGUGAGGAUAUGAUAUUACUUGGACAGCUAUGAUCAAUCAGAAGGCACAUCUU”, for which the “apparent Kd” value under setting [3] came to 22.3 nM and the “apparent Kd” value under setting [4] stood at 28.5 nM.
With “CUAUAUAAUACCUCAUGUACAUGAGGAUCACCCAUGUUAACUUAGGAUAUAUUUAUAUUAAUAAAGUAGAAGGAAGUACUAUUU”, the “apparent Kd” value was 23.3 nM under setting [3] and 19.4 nM under setting [4].
For “GUCAGCUCGUGAGGAUAUACAACACUGCUUCGGCAGUGUAUUAAGAUCACAUGAGGAUCACCCAUGUAGAAGGCACGUGCUGAU” the same measures were 12.5 nM and 276 nM.
As for “AGCACGAGAGGUGCUGUCUAACCACAUGAGGAUCACCCAUGUAAGGAUAUCGCGGCUAUCGGCAUCGAGAAGGUACAGGGAGCA”, the “apparent Kd” value by setting is: under setting [3], 11.2 nM; under setting [4], 21.6 nM.
For “UGAUAGCACAGAGGAUAUGCGUAGAGUUAUCACUACAUGAGGAUCACCCAUGUAGAAGGCUGUGCUAUCUAAGUCGGAAACGAC” the same measures were 5.89 nM and 6.17 nM.
For “AAGUACGUAAAGAAGGCGCGGGCAACCAUUCUGCGAGGAUAUUUACAUGAGGAUCACCCAUGUGCAUGGGAUCGAGAAGAAUUG”, in that order: 159 nM and 41.9 nM.
In the case of “AUUAACUACAUAGGAUAUUGUUACAUGAGGAUCACCCAUGUUAUAUGGGAACUAGGAAUAUUUGUCAAGAAGGAUGUGGUUACA”, the “apparent Kd” value under setting [1] is 232 nM and the “apparent Kd” value under setting [2] amounted to 33 nM.
On to “CCAUGGCUGUGAGGAUAUGUCUGACAAAGUCAGACAGAAGGCACAUGAGGAUCACCCAUGUGAGGAAAACCACAUUUGCCAUGG”, for which the “apparent Kd” value is 5.81 nM under setting [3] and 6.29 nM under setting [4].
For the sequence “UAACUGCAGAAGAUAAUAAUGAAUACAUGAGGAUCACCCAUGUAGGAUAUCGUCAGGAAUACUGACGAGAAGGACAUACUGCAG”, the “apparent Kd” value reads like this: under setting [3], 14.1 nM; under setting [4], 16.9 nM.
As for “AUACUCAUGUAAGGAUAUGCAGCCGUUUCGGCUGCAGAAGGUACUAUAAUACAUGAGGAUCACCCAUGUCCCUCGCAUUGCGAG”, the “apparent Kd” value under setting [1] is 657 nM and the “apparent Kd” value under setting [2] stood at 85.9 nM.
Consider “GAGCGCUGUCAAGGAUAUCCGAAAAGAAAAUAAGGAGAAGGUGACAUGAGGAUCACCCAUGUGCACUGGGUGGACGCGCGCUCC”, for which the “apparent Kd” value is, setting by setting: under setting [3], 459 nM; under setting [4], 256 nM.
For “GGUGGACAUGAGGAUCACCCAUGUGAGGAUAUCGGCUGGUACGUGGUGGCUGGCAUCUCGAGAAGGCACAUAGU”, in that order: 80.1 nM and 202 nM.
For “GCCUGAUCAACUCUAGGCCCAGACAGAAGGGCACACGGUCUAAGUCACAUGAGGAUCACCCAUGUGCAGGAUAUGUCUCGACUC” the same measures were 8.03 nM and 21.4 nM.
For “GUUGUUUCUGAGGAUAUUAUUUUUUUCGAUUGAUAAGAAGGCAGUACAUGAGGAUCACCCAUGUGGGUUGUUUG” the same measures were 54.5 nM and 164 nM.
For the sequence “GUGAAACAUGAGGAUCACCCAUGUGAGGAUAUGUUUUAGUACUGGAGACAGUACAUCUAUAGAAGGCACAAUGG”, the “apparent Kd” value runs as follows: under setting [3], 68.2 nM; under setting [4], 89.1 nM.
For “UCGGCGCGAGGAUAUACGUUUGCGCGUUUUCGUUUUCGCGUACAUGAGGAUCACCCAUGUAGAAGGCGCGCCGC”, in that order: 16.6 nM and 32.1 nM.
For “GUGAGGUCAGGAUAUGCAUGGCGGGACUUGCGUCGUGGCGUGCAGAAGGGACAUGAGGAUCACCCAUGUGGAGC” the same measures were 81.6 nM and 194 nM.
For “GUAAGCUCGUGAGGAUAUACAACACUGCUUCGGCAGUGUAUUAAGAUCACAUGAGGAUCACCCAUGUAGAAGGCACGAGCUGAU” the same measures were 13.8 nM and 245 nM.
Turning to “UCACGGGACUGAGGAUAUACAUGAAUUAUUUUUGUAGAAGGCAGAAUGUUAGAUUAUUCACUAUACAUGAGGAUCACCCAUGUU”, the “apparent Kd” value under setting [3] worked out at 25.3 nM and the “apparent Kd” value under setting [4] was determined as 18.2 nM.
For “ACCUCACAUGAGGAUCACCCAUGUUAGGAUAUCUCGGCGCCCUGCAGGCAGUGGCACCAGAGAAGGAACGUGCA”, in that order: 22.5 nM and 25.3 nM.
For “AAAAUGUGAGGAUAUCAGGUGUGCUAGCGAACUGGUACAUCUGAGAAGGCACAUGAGGAUCACCCAUGUUCCUU” the same measures were 15.8 nM and 57 nM.
In the case of “ACUCAGUCAGGAUAUCGUUAAUUUAAUUGUUUGUUUUAGUUCGAGAAGGGACAUGAGGAUCACCCAUGUACUCA”, the “apparent Kd” value by setting is: under setting [3], 25.3 nM; under setting [4], 51.2 nM.
For “GCUGUCGCAUGAGGAUAUGGUCAGCUUUGCUGACCAGAAGGCAUGUCAAUAGACAUGAGGAUCACCCAUGUAGUAAGGGCGGCU”, the “apparent Kd” value under setting [1] came out at 466 nM and the “apparent Kd” value under setting [2] is 48.8 nM.
Regarding “CAACCGUUGCAGAAGGUUAAAUAAAUUCUCUUCUUGUUUACAUGAGGAUCACCCAUGUUUUUGUUGAAGGAUAUGCAAGGGUUG”, the “apparent Kd” value runs as follows: under setting [3], 5.59 nM; under setting [4], 5.79 nM.
As for “UUUAUUAAUUAGAAGGCUUGAUGAAUUACAAUAGACAUGAGGAUCACCCAUGUGUAUUCAUGUCAAGAGGAUAUAGUCAUAUAU”, the “apparent Kd” value is, setting by setting: under setting [1], 11.3 nM; under setting [2], 6.38 nM.
On to “UGUCGGAGCAGAGGAUAUUACAUGAGGAUCACCCAUGUGUGAACCAAUAGCUGGAAACAGCAAUGUAAGAAGGCUGCUCCGACA”, for which the “apparent Kd” value runs as follows: under setting [3], 58.4 nM; under setting [4], 29.2 nM.
As for “AAAUACGUUUCGUAGCAGUGUCAUCGAGAAGGCCCUGACAUGAGGAUCACCCAUGUUGUUACAUGGGAGGAUAUCGAUGAUAAA”, the “apparent Kd” value runs as follows: under setting [1], 16.2 nM; under setting [2], 5.52 nM.
Consider “GUAAAUCAUGUAGGAUAUGCAUGGCGAAGCUACGCAGAAGGACAUGAGGAUCACCCAUGUUCUGGCUACCGGAUACGGUGGCAA”, for which the “apparent Kd” value by setting is: under setting [3], 21.1 nM; under setting [4], 87.6 nM.
For “UGAGCCUCGUGAGGAUAUACAUGAGGAUCACCCAUGUAAUAAGAUCAACGGAGGAAACUCCGAAUGUAGAAGGCACGAGGCUCA” the same measures were 40.9 nM and 393 nM.
For “GGGCCCGGAGGAUAUACAUGAGGAUCACCCAUGUACCCGGGUUUUAUUGGGCCCGGGUGUAGAAGGUUGGGCCC” the same measures were 14.1 nM and 13.3 nM.
For “CUCUAUCAUGUAGGAUAUGCGUGUCGAAGCUAUGCAGAAGGACAUGAGGAUCACCCAUGUCUUACUGUCUGCGGACGGACAGGG”, in that order: 22.4 nM and 53.9 nM.
As to “GCUUUAGUAUCACAUGUAUUACAUGAGGAUCACCCAUGUUACUAGGAUAUGUAUUAGAAUUUACAACAGAAGGAGUAAGAAUGU”, the “apparent Kd” value reads like this: under setting [3], 7.49 nM; under setting [4], 8.93 nM.
With “AAACGCGUAGGAUAUACAUGAGGAUCACCCAUGUAUUGGGCUGUUGAUCUUCCUAAGGGUAGAAGGACGGGCAC”, the “apparent Kd” value under setting [3] was 68.1 nM and the “apparent Kd” value under setting [4] came to 119 nM.
For “AUGUACCGGUGAGGAUAUUUUUAAUAGAACUUUAUGAUAUACAUGAGGAUCACCCAUGUUACUUUAAAGAAGGCAUCGGAUUAA”, in that order: 17.7 nM and 14.2 nM.
Regarding “GACACUAUGUUUGUCAGAUAGAGAGAGGAUAUGGGUUAUGAGACAUGAGGAUCACCCAUGUUUAUUCAGAAGGCUCGAGUACGA”, the “apparent Kd” value under setting [1] is 90.9 nM and the “apparent Kd” value under setting [2] came out at 11.8 nM.
For “CGUGACGACAUAGGAUAUUGUUACAUGAGGAUCACCCAUGUCAACCAUUUAUCUCAAAUUGUUGACAAGAAGGAUGUGGUCACG” the same measures were 32.6 nM and 11.6 nM.
Take “AACAGCUCGUCAGGAUAUAUUUUCAUUAUAUGUAUUUAUGUACAUGAGGAUCACCCAUGUUGUUUGUAGAAGGGACGAGCUGAA”: the “apparent Kd” value stood at 13.6 nM under setting [3] and 11.4 nM under setting [4].
For “GUGAAGUAAGGAUAUACAUGAGGAUCACCCAUGUGUGGGAAGGUGAUGGGAGUAGGUAGUAGAAGGUACGAGGA” the same measures were 130 nM and 76.6 nM.
“AGAAACUACGAGAAGGACAUAUGGUUCUUCAGAUACAUGAGGAUCACCCAUGUAGGAUAUCGUAGUUUCAGGAUCGUGAGAUCA”: the “apparent Kd” value reads like this: under setting [3], 6.51 nM; under setting [4], 9.68 nM.
For the sequence “GAAAACAGAGGAUAUACAAAAUUAUGACGAAAGUCAUAAAAACAUGAGGAUCACCCAUGUAGAAGGCUGAAGAA”, the “apparent Kd” value runs as follows: under setting [3], 29 nM; under setting [4], 26.9 nM.
Take “AGAAACUACGAGAAGGACAUAUGGUACUUCAGCUACAUGAGGAUCACCCAUGUAGGAUAUCGUAGUUUCAGGAUCGUGAGAUCA”: the “apparent Kd” value is, setting by setting: under setting [3], 5.65 nM; under setting [4], 6.02 nM.
For “GGUCUGAGAGGAUAUACAUGAAAAAAAAAAGUAAGAUCCCUACAUGAGGAUCACCCAUGUAGAAGGCUCUGAUA”, in that order: 33.8 nM and 33.9 nM.
For “GAUAGGACAGAGAAGGACGUAGCUAGAGAUACUAGCAUAAAGUCUUCAACAUGAGGAUCACCCAUGUAGGAUAUCUGUCCUAUC” the same measures were 6.43 nM and 6.64 nM.
Consider “CUUUGAUGAGGAUAUCGAGGUUAGUACAUGAGGAUCACCCAUGUUAUCCAGGUGUCGGUUCGAGAAGGUAUUGGAC”, for which the “apparent Kd” value reads like this: under setting [3], 16.7 nM; under setting [4], 18.5 nM.
For “AUUUGACAUGAGGAUCACCCAUGUGAGGAUAUCGUUAUUUACUUUGUUUAUAGUAUCUCGAGAAGGCACAUUUG”, in that order: 63.3 nM and 220 nM.
